Laboratory results from PMC8908367 (ACS Omega, 2022).

What was measured:
[1] = test system: T. cruzi intracellular parasite; settings: cited from earlier work
trypanothione reductase = settings: cited from earlier work
[2] = Host cell toxicity in the high-content imaging assay; assay type: cell-based; settings: mouse
[3] = test system: T. cruzi CA-I/72 amastigotes; assay type: cell-based, Trypanosoma cruzi
How it was run: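 Test compound in DMSO acoustically spotted into 384-well plates. C2C12 mouse […] (500/well) and CA-I/72 T. cruzi (7500/well; strain kept by weekly C2C12 coculture passage) added together, 72 h at 37 °C, 5% CO2. Fixed in 4% paraformaldehyde/PBS, DAPI 5 μg/mL 1 h, imaged at 10×. Automated host and parasite nuclei counts fitted to CC50 and EC50 curves; SI = CC50/EC50.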

Structure (SMILES) | activity against the intracellular parasite in vitro [1] | inhibition of trypanothione reductase (trypanothione reductase) | CC50 at 72 h [2] [nM] | SI (Selectivity Index = CC50/EC50) ([3]; CC50 C2C12 / EC50 T. cruzi CA-I/72) | EC50 ([3]; Trypanosoma cruzi, C2C12, 72 h, read-out: EC50, inhibition of T. cruzi amastigote replication) [nM]
C=C1C(=O)[C@H]2O[C@]23C[C@H]2CC(C)(C)[C@H](O)[C@H]2[C@]13C [hypnophilin] | showed activity | potent inhibitor | – | – | –
O=C(Cn1ccnc1[N+](=O)[O-])NCc1ccccc1 [Benznidazole] | – | – | > 50000 | >22 | 2200 ± 1.3
